Results from different studies.
Target: Mitogen-activated protein kinase kinase kinase 3 (MAP3K3, Homo sapiens, UniProt Q99759)
Residues used in one study (Q99759 1-626): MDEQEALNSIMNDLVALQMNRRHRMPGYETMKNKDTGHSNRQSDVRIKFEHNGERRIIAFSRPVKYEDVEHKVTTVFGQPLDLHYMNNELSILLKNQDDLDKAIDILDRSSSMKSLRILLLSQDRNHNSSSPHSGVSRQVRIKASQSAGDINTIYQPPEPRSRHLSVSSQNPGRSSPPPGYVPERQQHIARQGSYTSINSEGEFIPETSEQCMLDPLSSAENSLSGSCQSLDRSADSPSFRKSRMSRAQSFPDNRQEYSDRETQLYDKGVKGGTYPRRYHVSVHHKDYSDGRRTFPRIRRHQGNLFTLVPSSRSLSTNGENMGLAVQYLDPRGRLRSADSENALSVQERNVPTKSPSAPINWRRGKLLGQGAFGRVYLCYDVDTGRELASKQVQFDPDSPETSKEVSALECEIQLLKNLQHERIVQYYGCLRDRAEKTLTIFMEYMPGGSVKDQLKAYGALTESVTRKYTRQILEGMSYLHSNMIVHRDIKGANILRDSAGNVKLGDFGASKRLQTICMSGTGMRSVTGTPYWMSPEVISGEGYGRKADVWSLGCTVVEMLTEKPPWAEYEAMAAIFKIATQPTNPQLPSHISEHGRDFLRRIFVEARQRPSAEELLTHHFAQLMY

Compound | test | conditions | quantity | result
Cc1ccc(NC(=O)c2ccc(CN3CCN(C)CC3)cc2)cc1Nc1nc(-c2cccnc2)cs1 | cell-free assay | 0.5 µM | remaining signal | 108%
CC(C)(C)c1nc2c(s1)c1nc(N)ncc1c1ccc(NS(=O)(=O)c3c(F)cccc3F)c(F)c12 | enzyme activity, inhibitor, radiometric | 1 µM | remaining activity | 117%
O=C1NC(=O)c2cc(Nc3ccc(F)cc3)c(Nc3ccc(F)cc3)cc21 | cell-free assay | 0.5 µM | remaining signal | 102%
COc1ccc(F)cc1C(=O)NCc1ccc(-c2nn([C@@H](C)C(F)(F)F)c(N)c2C(N)=O)cc1 | target engagement in cells, inhibitor, chemoproteomics | 10 nM | inhibition | 4.7%
Cn1cc(Cl)c2c(Oc3c(F)cc(Nc4cc(Cl)nc(N)n4)cc3F)ccnc21 | cell-free assay, competition with immobilised ligand | 0.1 µM | remaining binding | 90%
Nc1ncnc2occ(-c3ccc(NC(=O)Nc4cc(C(F)(F)F)ccc4F)cc3)c12 | cell-free assay, inhibitor | 20 µM | remaining signal | 4.3%
O=C(Nc1cnn(-c2csc(C(=O)NC3COC3)c2)c1)Nc1ccccc1Cl | enzyme activity, inhibitor | 5 µM | remaining activity | 113%
CN(c1ccnc(CNc2nc(Nc3ccc4c(c3)CC(=O)N4)ncc2C(F)(F)F)n1)S(C)(=O)=O | cell-free assay, competition with immobilised ligand | 1 µM | remaining binding | 44%
Cc1ccc(C(=O)Nc2ccc(CN3CCN(C)CC3)c(C(F)(F)F)c2)cc1C#Cc1cnc2cccnn12 | enzyme activity, inhibitor | 23.5 nM | remaining activity | 34%
Cc1nc(C2CCN(C(=O)c3ccc(OC(F)(F)F)cc3N)CC2)c2ncc(N3CCN(C)CC3)cc2n1 | cell-free assay, competition with immobilised ligand | 1 µM | remaining binding | 92%
COc1cc(Nc2c(C#N)cnc3cc(OCCCN4CCN(C)CC4)c(OC)cc23)c(Cl)cc1Cl | cell-free assay | 0.5 µM | remaining signal | 11.8%
O=C(NCc1ncc(C(F)(F)F)cc1Cl)c1ccc2c(c1)C1(CCS(=O)(=O)CC1)[C@H](C1CC1)N2S(=O)(=O)c1ccc(F)cc1 | cell-free assay, competition with immobilised ligand | 1 µM | remaining binding | 74%
Cc1ccc(C(=O)NCc2ccsc2)cc1C#Cc1cn(C(C)C)c2ncnc(N)c12 | enzyme activity, inhibitor | 1 µM | activity vs control | 70%
O=C1Nc2ccc(Cl)cc2C1=Cc1cc(Cl)c(O)c(Cl)c1 | cell-free assay | 0.5 µM | remaining signal | 101%
C[C@@H]1CN(c2cc(-c3n[nH]c4ccc(OC5(C)CC5)cc34)ncn2)C[C@H](C)O1 | cell-free assay, competition with immobilised ligand | 0.1 µM | remaining binding | 64%
CN1CC(Oc2cnc(C#N)cc2-c2ccn3nc(NC(=O)C4CC4)cc3c2)C1 | enzyme activity, inhibitor | 1 µM | inhibition | 3%
